Source: ChEMBL document CHEMBL1142011, “Discovery of an exceptionally potent and selective class of fatty acid amide hydrolase inhibitors enlisting proteome-wide selectivity screening: concurrent optimization of enzyme inhibitor potency and selectivity” (Bioorg Med Chem Lett, 2005)
Where “and” joins values, the source holds several entries; their conditions need not be identical. Identical values can stand only once.

Legend:
Liver carboxylesterase 1 = target: T1, Liver carboxylesterase 1 (Homo sapiens, UniProt P23141); assay: Inhibitory concentration of triacylgylcerol hydrolase using FP-Rh radioligand
T1 sequence (P23141 whole entry): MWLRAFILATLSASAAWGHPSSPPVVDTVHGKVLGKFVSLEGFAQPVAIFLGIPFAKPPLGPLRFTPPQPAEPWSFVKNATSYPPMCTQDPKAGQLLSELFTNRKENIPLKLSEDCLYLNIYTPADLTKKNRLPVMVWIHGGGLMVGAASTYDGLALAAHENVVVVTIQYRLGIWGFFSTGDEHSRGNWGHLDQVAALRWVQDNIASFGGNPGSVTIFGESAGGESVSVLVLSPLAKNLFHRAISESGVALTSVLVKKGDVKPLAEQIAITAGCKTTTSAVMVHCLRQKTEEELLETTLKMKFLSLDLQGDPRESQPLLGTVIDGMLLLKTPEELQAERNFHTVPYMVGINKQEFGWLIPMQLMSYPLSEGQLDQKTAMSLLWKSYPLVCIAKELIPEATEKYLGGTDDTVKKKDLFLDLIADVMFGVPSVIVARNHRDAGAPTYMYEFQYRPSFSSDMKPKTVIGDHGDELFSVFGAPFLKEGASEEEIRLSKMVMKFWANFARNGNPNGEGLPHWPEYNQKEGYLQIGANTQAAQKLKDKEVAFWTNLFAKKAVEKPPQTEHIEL
In short: (§1)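 Competitive activity-based profiling of native membrane proteomes (brain, heart) with no purified enzyme or substrate. Proteome was incubated with rhodamine-tagged fluorophosphonate (FP-Rh) across systematically varied inhibitor concentrations under kinetically controlled conditions. Labeled serine hydrolases were resolved by SDS-PAGE and fluorescence-detected. Loss of band labeling gave IC50 for each enzyme.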

[1] = target: T2, Fatty-acid amide hydrolase 1 (Homo sapiens, UniProt O00519); assay: Inhibitory concentration of fatty acid amide hydrolase using FP-Rh radioligand; in short: as §1
T2 sequence (O00519 whole entry): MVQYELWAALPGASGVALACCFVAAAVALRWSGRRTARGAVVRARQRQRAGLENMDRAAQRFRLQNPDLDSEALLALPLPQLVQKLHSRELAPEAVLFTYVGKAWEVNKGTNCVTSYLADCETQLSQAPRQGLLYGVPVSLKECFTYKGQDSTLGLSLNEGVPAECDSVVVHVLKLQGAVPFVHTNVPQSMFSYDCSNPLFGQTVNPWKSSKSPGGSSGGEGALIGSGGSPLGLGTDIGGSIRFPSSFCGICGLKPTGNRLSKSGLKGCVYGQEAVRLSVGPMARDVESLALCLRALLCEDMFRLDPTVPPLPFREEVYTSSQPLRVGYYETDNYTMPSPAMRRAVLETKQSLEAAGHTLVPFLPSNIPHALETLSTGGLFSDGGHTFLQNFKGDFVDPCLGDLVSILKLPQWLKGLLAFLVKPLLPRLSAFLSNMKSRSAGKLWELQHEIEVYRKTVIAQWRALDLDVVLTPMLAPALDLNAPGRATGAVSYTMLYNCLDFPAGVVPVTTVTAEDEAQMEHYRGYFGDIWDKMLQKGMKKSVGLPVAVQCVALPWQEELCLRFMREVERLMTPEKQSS

[2] = Concentration of 50% inhibition of KIAA1363 was determined using FP-Rh as radioligand; in short: as §1
[3] = target: T3, Fatty-acid amide hydrolase 1 (Mus musculus, UniProt O08914); assay: Inhibitor affinity towards enzymes of class serine hydrolase was determined using biotin or fluorescent as radioligand (FP-biotin or FP-Rh)
T3 sequence (O08914 whole entry): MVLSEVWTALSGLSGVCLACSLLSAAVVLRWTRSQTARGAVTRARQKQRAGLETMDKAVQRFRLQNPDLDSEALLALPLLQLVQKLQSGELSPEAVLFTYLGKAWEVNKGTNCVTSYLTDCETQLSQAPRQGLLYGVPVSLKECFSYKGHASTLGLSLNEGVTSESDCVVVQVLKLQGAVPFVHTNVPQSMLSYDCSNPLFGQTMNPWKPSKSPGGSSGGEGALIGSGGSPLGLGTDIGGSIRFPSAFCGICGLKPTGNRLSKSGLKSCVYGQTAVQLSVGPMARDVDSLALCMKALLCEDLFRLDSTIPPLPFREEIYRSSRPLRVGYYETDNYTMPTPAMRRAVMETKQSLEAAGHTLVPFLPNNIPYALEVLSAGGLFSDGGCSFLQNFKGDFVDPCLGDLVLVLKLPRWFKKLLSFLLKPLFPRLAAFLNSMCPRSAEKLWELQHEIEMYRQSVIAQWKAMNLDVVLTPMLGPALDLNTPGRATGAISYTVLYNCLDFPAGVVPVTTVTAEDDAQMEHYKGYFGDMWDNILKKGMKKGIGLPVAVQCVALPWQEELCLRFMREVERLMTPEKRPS

IC50 (Liver carboxylesterase 1) | IC50 [1] | IC50 [2] | Ki [3] | SMILES
10000 nM | 10000 nM | > 100000 nM | 370 nM | CCCCCCCC/C=C\CCCCCCCC(=O)c1nc2ccccc2o1
1000 nM | 40 nM | 60000 nM | 2.3 nM | CCCCCCCC/C=C\CCCCCCCC(=O)c1nc2ncccc2o1
20000 nM | 200 nM | > 100000 nM | 16 nM | CCCCCCCC/C=C\CCCCCCCC(=O)c1nnc(-c2ccccc2)o1
 |  |  | 2 nM | O=C(CCCCCCc1ccccc1)c1nnc(-c2ccccc2)o1
500 nM | 0.8 nM | 3000 nM | 0.85 nM and 0.83 nM | O=C(CCCCCCCCc1ccccc1)c1nnc(-c2ccccn2)o1
50000 nM | 5000 nM | > 100000 nM | 320 nM | CCCCCCCC/C=C\CCCCCCCC(=O)c1ncc(-c2ccccc2)o1
100 nM | 20 nM | > 100000 nM | 1 nM | O=C(CCCCCCc1ccccc1)c1nnc(-c2cccnc2)o1
9000 nM | 2000 nM | > 100000 nM | 100 nM | CCCCCCCC/C=C\CCCCCCCC(=O)c1ncco1
 |  |  | 90 nM | CCCCCCCC/C=C\CCCCCCCC(=O)c1nnco1
50000 nM | 200 nM | > 100000 nM | 18 nM | CCCCCCCC/C=C\CCCCCCCC(=O)c1ncc(-c2ccccn2)o1
20000 nM | 4 nM | > 100000 nM | 3 nM | CCCCCCCC/C=C\CCCCCCCC(=O)c1nnc(-c2ccccn2)o1

The remaining lines, values behind:

SMILES | IC50 (Liver carboxylesterase 1) | IC50 [1] | IC50 [2] | Ki [3]
O=C(CCCCCCc1ccccc1)c1nnc(-c2ccccn2)o1 | 140 nM | 1 nM | 90000 nM | 
CCCCCCCC/C=C/CCCCCCCC(=O)C(F)(F)F | 5000 nM | 5000 nM | 1000 nM | 80 nM
O=C(CCCCCc1ccccc1)c1nnc(-c2ccccn2)o1 | 30 nM | 4 nM | 50000 nM | 
O=C(CCCCCCc1ccccc1)C(F)(F)F | 1 nM | 5000 nM | 200 nM | 100 nM
CCCCCCCCCC(=O)C(F)(F)F | 10 nM | 10000 nM | 400 nM | 130 nM
CCCCCCCC(=O)C(F)(F)F | 2 nM | 30000 nM | 1500 nM | 1200 nM
O=C(CCCCCCc1ccccc1)c1nnc(-c2ccco2)o1 |  |  |  | 0.56 nM
O=C(CCCCCCCc1ccccc1)c1nnc(-c2ccco2)o1 |  |  |  | 0.29 nM
O=C(CCCCCCCc1ccccc1)c1ncc(-c2ccccn2)o1 | 1000 nM | 8 nM | > 100000 nM | 7.5 nM
CCCCCCCCCCCCCCCCCC(=O)C(F)(F)F | 4600 nM | 6400 nM | 6600 nM | 240 nM
O=C(CCCCCCc1ccccc1)c1nnc(-c2ccncc2)o1 | 30 nM | 20 nM | > 100000 nM | 1 nM
O=C(CCCCCCCc1ccccc1)c1nc2ncccc2o1 | 5 nM | 0.3 nM | 20000 nM | 0.39 nM
O=C(CCCCCCc1ccccc1)c1ncc(-c2ccccn2)o1 |  |  | > 100000 nM | 
O=C(CCCCCCCCc1ccccc1)c1nc2ncccc2o1 | 5 nM | 0.1 nM | 10000 nM | 0.52 nM
O=C(CCCCCCc1ccccc1)c1nc2ncccc2o1 | 3 nM | 0.3 nM | 20000 nM | 0.28 nM
O=C(CCCCCCCCc1ccccc1)c1ncc(-c2ccccn2)o1 | 6000 nM | 30 nM | > 100000 nM | 7.8 nM
O=C(CCCCCc1ccccc1)c1nc2ncccc2o1 | 1 nM | 1 nM | 10000 nM | 0.2 nM
O=C(CCCCCCCc1ccccc1)c1nnc(-c2ccccn2)o1 | 200 nM | 0.6 nM | 60000 nM | 
O=C(CCCCCc1ccccc1)c1nnc(-c2cccnc2)o1 |  |  |  | 0.85 nM
O=C(CCCCCCCc1ccccc1)C(F)(F)F | 5 nM | 2000 nM | 200 nM | 25 nM
O=C(CCCCCc1ccccc1)C(F)(F)F | 0.5 nM | 5000 nM | 800 nM | 170 nM
O=C(CCCCCc1ccccc1)c1nc2ccccc2o1 | 20 nM | 10000 nM | > 100000 nM | 220 nM
O=C(CCCCCc1ccccc1)c1ncc(-c2ccccn2)o1 | 200 nM | 100 nM | > 100000 nM | 11 nM
CCCCCCCCCCCC(=O)C(F)(F)F | 70 nM | 10000 nM | 500 nM | 140 nM
